The text below walks through data of ChEMBL document CHEMBL4402576, “Discovery and Development of Small-Molecule Inhibitors of Glycogen Synthase” (J Med Chem, 2020).

The test system of assay [1] is Saccharomyces cerevisiae. Kind of assay: Inhibition of recombinant His-tagged yeast GYS2P expressed in Escherichia coli BL21(DE3) cells assessed as enzyme activity at 20 uM using UDPG as substrate in presence of G-6-P by 14C-glucose incorporation assay relative to control. On the set-up: scale not given: the % may be the effect or the level left.
For assay [2], the target named is T1, Glycogen [starch] synthase, muscle (Homo sapiens, UniProt P13807).
T1 sequence (P13807 whole entry): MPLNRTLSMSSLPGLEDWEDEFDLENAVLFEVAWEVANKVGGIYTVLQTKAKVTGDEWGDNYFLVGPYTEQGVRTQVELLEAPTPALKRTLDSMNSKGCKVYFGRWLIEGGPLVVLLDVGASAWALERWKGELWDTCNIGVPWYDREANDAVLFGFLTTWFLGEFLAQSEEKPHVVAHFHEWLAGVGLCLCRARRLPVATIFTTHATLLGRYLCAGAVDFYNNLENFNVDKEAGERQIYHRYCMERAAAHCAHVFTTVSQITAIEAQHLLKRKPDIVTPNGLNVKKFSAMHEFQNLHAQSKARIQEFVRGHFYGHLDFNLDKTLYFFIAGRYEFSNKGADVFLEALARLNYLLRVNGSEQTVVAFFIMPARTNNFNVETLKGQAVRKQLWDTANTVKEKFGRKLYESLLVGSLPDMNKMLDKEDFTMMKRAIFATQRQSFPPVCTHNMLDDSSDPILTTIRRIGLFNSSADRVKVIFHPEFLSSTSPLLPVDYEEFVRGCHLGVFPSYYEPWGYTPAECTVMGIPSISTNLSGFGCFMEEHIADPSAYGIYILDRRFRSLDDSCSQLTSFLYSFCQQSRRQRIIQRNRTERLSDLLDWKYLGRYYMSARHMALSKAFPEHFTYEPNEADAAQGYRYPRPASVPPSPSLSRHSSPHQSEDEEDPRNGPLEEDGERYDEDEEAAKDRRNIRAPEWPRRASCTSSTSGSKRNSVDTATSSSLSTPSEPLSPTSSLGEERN
Kind of assay: Inhibition of C-terminal 6His-tagged wild type human GYS1 using UDPG as substrate in presence of 1 mM G-6-P by 14C-glucose incorporation assay. In outline:
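Full-length wild-type hGYS1 with C-terminal 6×His tag in place of the intein-chitin binding domain, Ni-NTA purified. Glucose transfer from UDP-[14C]glucose into glycogen with 0.2 mM UDPG and 1 mM G6P. Controls contained 2% (v/v) DMSO. IC50 was fitted by four-parameter logistic. Values are mean ± SEM of at least three independent experiments in duplicate.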

Assay [3] has as its target T2, Glycogen [starch] synthase, muscle (Homo sapiens) (UniProt P13807).
T2 sequence (whole entry): T1 sequence (P13807 whole entry)
Kind of assay: Inhibition of C-terminal 6His-tagged wild type human GYS1 assessed as enzyme activity at 20 uM using UDPG as substrate in presence of 1 mM G-6-P by 14C-glucose incorporation assay relative to control. On the set-up: scale not given: the % may be the effect or the level left.

The species named for assay [4] is Homo sapiens. Description: Inhibition of C-terminal 6His-tagged human GYS1 delta634S8,11N mutant assessed as enzyme activity at 20 uM using UDPG as substrate in presence of 0.4 mM G-6-P by 14C-glucose incorporation assay relative to control. Set-up: scale not given: the % may be the effect or the level left.
In assay [5] the target is T3, Glycogen [starch] synthase, muscle (Rattus norvegicus) (UniProt A2RRU1).
T3 sequence (whole entry): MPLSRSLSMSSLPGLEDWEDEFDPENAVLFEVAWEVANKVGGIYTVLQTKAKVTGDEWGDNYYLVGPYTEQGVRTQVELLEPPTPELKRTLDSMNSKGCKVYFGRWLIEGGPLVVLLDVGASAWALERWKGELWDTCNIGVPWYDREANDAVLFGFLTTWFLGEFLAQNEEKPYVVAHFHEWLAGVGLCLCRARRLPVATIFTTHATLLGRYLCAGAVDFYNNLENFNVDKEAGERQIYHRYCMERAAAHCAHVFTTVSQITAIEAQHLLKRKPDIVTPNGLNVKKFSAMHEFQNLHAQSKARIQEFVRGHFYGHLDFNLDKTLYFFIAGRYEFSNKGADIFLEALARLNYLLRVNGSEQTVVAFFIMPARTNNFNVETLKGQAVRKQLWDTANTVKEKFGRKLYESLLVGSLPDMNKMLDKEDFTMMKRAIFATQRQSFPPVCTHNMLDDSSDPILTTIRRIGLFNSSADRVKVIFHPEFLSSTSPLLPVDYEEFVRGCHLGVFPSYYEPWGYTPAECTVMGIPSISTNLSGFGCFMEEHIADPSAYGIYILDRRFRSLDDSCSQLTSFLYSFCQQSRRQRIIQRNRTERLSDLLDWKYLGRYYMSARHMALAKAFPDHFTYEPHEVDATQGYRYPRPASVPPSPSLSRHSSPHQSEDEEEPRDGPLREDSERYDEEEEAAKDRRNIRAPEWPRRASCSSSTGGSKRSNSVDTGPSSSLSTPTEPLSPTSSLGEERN
Description: Inhibition of glycogen synthase in rat-1 fibroblast cell lysates at 100 uM using 0.2 mM UDPG as substrate in presence of 1 mM G-6-P by 14C-glucose incorporation assay relative to control. Type of assay: subcellular. The conditions noted are these: Lysate. The method, boiled down: (§1)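 Lysates came from HEK293 cells stably expressing PTG (5.5 mM glucose αMEM, 10% FBS, hygromycin) or from Rat-1 cells (25 mM glucose DMEM, 10% FBS), grown 3–4 days to confluency. Cells were lysed by freezing, scraping and sonication in Tris/EDTA/EGTA/NaF buffer with protease inhibitors and Triton. Assays used 0.15 mg/mL (HEK293-PTG) or 0.75 mg/mL (Rat-1) lysate in 50 mM Tris-HCl pH 7.8 with 6.7 mg/ml glycogen and 2% DMSO. Read-out was [14C]glucose incorporation relative to DMSO control, in triplicate.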

For assay [6], the target named is T2, Glycogen [starch] synthase, muscle (Homo sapiens). Description: Inhibition of glycogen synthase in human HEK293 cell lysates overexpressing mouse PTG at 100 uM using 0.2 mM UDPG as substrate in presence of 1 mM G-6-P by 14C-glucose incorporation assay relative to control. The following applies: Lysate. Type of assay: subcellular. The method, boiled down:
as §1

Assay [7] has the same target. Kind of assay: Inhibition of C-terminal 6His-tagged wild type human GYS1 assessed as enzyme activity at 300 uM using UDPG as substrate in presence of 1 mM G-6-P by 14C-glucose incorporation assay relative to control. Set-up: scale not given: the % may be the effect or the level left.
The species named for assay [8] is Homo sapiens. Description: Inhibition of C-terminal 6His-tagged human GYS1 delta634S8,11N mutant assessed as enzyme activity at 300 uM using UDPG as substrate in presence of 0.4 mM G-6-P by 14C-glucose incorporation assay relative to control. On the set-up: scale not given: the % may be the effect or the level left.
In assay [9] the test system is Saccharomyces cerevisiae. Kind of assay: Inhibition of recombinant His-tagged yeast GYS2P expressed in Escherichia coli BL21(DE3) cells assessed as enzyme activity at 300 uM using UDPG as substrate in presence of G-6-P by 14C-glucose incorporation assay relative to control. Set-up: scale not given: the % may be the effect or the level left.

As to `O=[N+]([O-])c1ccc(-c2c[nH]nc2-c2ccc(O)c(O)c2O)cc1`, the results for the Activity in assay [1], in assay [3] and in assay [4] were 78.4%, 66.8% and 85%, respectively. Further, the IC50 in assay [2] was found to be 34 µM.
`O=[N+]([O-])c1ccc(-c2c(-c3ccc(O)c(O)c3O)n[nH]c2C(F)(F)F)cc1`: the Activity in [1] was found to be 18.8%; in assay [3], 1.43%; in [4], 10.5%. For the same molecule, the inhibition in assay [5] and in assay [6] was over 30% in each case. The IC50 in [2] stood at 6.54 µM.
For the molecule `Cc1[nH]nc(-c2ccc(O)c(O)c2O)c1-c1ccc(Cl)c(Cl)c1`, the figures for the Activity in assay [1], in assay [3] and in [4] were over 95%, 84.7% and 81.7%, respectively.
For `Oc1ccc(-c2n[nH]cc2-c2ccccc2)c(O)c1O`, the Activity in [1] is over 95%; in assay [3], 84.7%; in assay [4] it was 25.2%.
For the molecule `Oc1ccc(-n2c(-c3ccccc3)ccc2-c2ccccc2)cc1`, the results for the Activity in [7], in assay [8] and in assay [9] were over 95%, over 95% and 86%, respectively.
`Oc1ccc(-c2n[nH]c(C(F)(F)F)c2-c2ccc(F)cc2)c(O)c1O`: the Activity in assay [1] was found to be 45.7%; in assay [3], 47.8%; in assay [4], 11.7%. Besides, the inhibition in assay [5] and in assay [6] was over 30% each time. Further, the half-inhibitory concentration (IC50) in [2] turned out to be 14.1 µM.
Regarding `Cc1ccc(-c2ccccc2)n1-c1ccc(O)cc1`, the Activity in [7] was over 95%; in assay [8], 84.3%; in assay [9] it was 79.7%.
With `Cc1[nH]nc(-c2ccc(O)c(O)c2O)c1-c1ccc(Cl)cc1`, the Activity was over 95% in [1]; 4.34% in [7]; 6.47% in [8]; 3.52% in [9]; 91.8% in assay [3]; over 95% in [4]. The IC50 in [2] worked out at 52.9 µM.
On to `O=C(O)CCc1ccc(-c2ccccc2)n1-c1ccc(F)cc1`, for which the results for the Activity in assay [7], in assay [8] and in [9] were 87.5%, 72.1% and 84.7%, respectively.
Take `Cc1[nH]nc(-c2ccc(O)c(O)c2O)c1-c1ccc(F)cc1`: the Activity in assay [1] was over 95%; in assay [3], 94%; in assay [4] it was 89%.
With `Oc1ccc(-c2n[nH]c(C(F)(F)F)c2-c2ccc(Cl)cc2)c(O)c1O`, the Activity in [1] amounted to 51.5%; in assay [3], 47.5%; in [4], 11.8%. For the same molecule, the inhibition in [5] and in assay [6] was over 30% each time. In addition, the half-inhibitory concentration (IC50) in assay [2] was determined as 19.8 µM.
`COc1ccc(-c2ccc(CCC(=O)O)n2-c2ccc(O)cc2)cc1`: the Activity in assay [7] was 84%; in assay [8], 50.6%; in assay [9], 34.5%.
For `Oc1ccc(-c2n[nH]c(C(F)(F)F)c2-c2ccc(Cl)c(Cl)c2)c(O)c1O`, the values for the Activity in [1], in assay [3] and in assay [4] were 47.4%, 12.2% and 5.28%, respectively. The IC50 in [2] was determined as 13.7 µM.
As to `Oc1ccc(-c2n[nH]c(C(F)(F)F)c2-c2ccc(Cl)cc2)c(O)c1`, the Activity was over 95% in assay [1], over 95% in assay [3] and 87.9% in assay [4].
Turning to `NC(=O)c1ccc(-n2c(CCC(=O)O)ccc2-c2ccccc2)cc1`, the Activity worked out at 78.7% in assay [7], 40.6% in [8] and 49.3% in assay [9].
Regarding `N#Cc1ccc(-c2c(-c3ccc(O)c(O)c3O)n[nH]c2C(F)(F)F)cc1`, the Activity in assay [1] worked out at 51.2%; in [3], 42%; in [4], 8.14%. The half-maximal inhibitory concentration (IC50) in assay [2] was 10.1 µM.
Regarding `Oc1ccc(-c2n[nH]cc2-c2ccc(Cl)c(Cl)c2)c(O)c1O`, the IC50 in assay [2] was 19.5 µM. The Activity in assay [3] stood at 52.5%.
Regarding `Oc1ccc(-c2n[nH]c(C(F)(F)F)c2-c2ccccc2)c(O)c1O`, the values for the Activity in assay [1], in [3] and in assay [4] were 51.8%, 47.2% and 5.68%, respectively. Moreover, the half-maximal inhibitory concentration (IC50) in assay [2] amounted to 16.4 µM.
Take `O=[N+]([O-])c1ccc(-c2c(-c3ccc(O)cc3O)n[nH]c2C(F)(F)F)cc1`: the values for the Activity in assay [1], in assay [3] and in [4] were 82.3%, 89.2% and 92.7%, respectively.
Turning to `Oc1ccc(-c2c(-c3ccccc3)ncn2CCc2c[nH]cn2)cc1`, the Activity in [7] came to 93.4%; in assay [8], 56.6%; in assay [9], 66.6%.
For `Oc1ccc(-c2c(-c3ccccc3)ncn2CCCn2ccnc2)cc1`, the values for the Activity in assay [7], in [8] and in assay [9] were over 95%, over 95% and 94.8%, respectively.
On to `c1ccc(-c2ncn(CCc3c[nH]cn3)c2-c2ccncc2)cc1`, for which the Activity in [7] was over 95%; in [8] it was 94.4%; in assay [9] it was 72.7%.
On to `Oc1ccc(-c2c[nH]nc2-c2ccc(O)c(O)c2O)cc1`, for which the Activity in [1] came to 6.21%; in assay [3] it was 22.6%; in assay [4], 23%. In assay [2], the concentration for half-maximal inhibition (IC50) was found to be 9.82 µM.
As for `CN1CCCC1CCn1cnc(-c2ccccc2)c1-c1ccncc1` (centres undefined), the Activity in [7] was over 95%; in assay [8], 93.3%; in assay [9], over 95%.
Consider `COC(=O)c1ccc(-c2c(-c3ccc(O)c(O)c3O)n[nH]c2C)cc1`, for which the values for the Activity in assay [1], in [3] and in assay [4] were 90.6%, 80.1% and over 95%, respectively.
In the case of `Oc1ccc(-c2n[nH]c(C(F)(F)F)c2-c2ccc(OC(F)(F)F)cc2)c(O)c1O`, the Activity in assay [1] was 91.6%; in assay [3], 81.4%; in assay [4], 40.3%.
Consider `Oc1ccc(-c2c(-c3cc(F)c(O)cc3O)n[nH]c2C(F)(F)F)cc1`, for which the figures for the Activity in assay [1], in assay [3] and in assay [4] were 65.2%, 78.4% and 74.2%, respectively. Also, the IC50 in assay [2] is 72.4 µM.

Usually IC50 stands for the concentration that inhibits the measured activity by half. One may read the inhibition as how much of the control response was suppressed.
